Results: ChEMBL document CHEMBL5120856, “New salicylic acid derivatives, double inhibitors of glycolate oxidase and lactate dehydrogenase, as effective agents decreasing oxalate production” (Eur J Med Chem, 2022)
pIC50, pKi: −log10 of the molar value. Calls of active or inactive are those of the source. The calls are words filed in the database; no cut-off is given here.

What was measured:
2-Hydroxyacid oxidase 1 = molecular target: T1, 2-Hydroxyacid oxidase 1 (Homo sapiens, UniProt Q9UJM8); assay: Inhibition of N-terminal His-tagged human recombinant glycolate oxidase expressed in Escherichia coli BL21 (DE3) cells using glycolate as substrate preincubated for 10 mins followed by substrate addition and measured after 10 mins by Amplex red and horseradish peroxidase based fluorescence assay
T1 sequence (Q9UJM8 whole entry): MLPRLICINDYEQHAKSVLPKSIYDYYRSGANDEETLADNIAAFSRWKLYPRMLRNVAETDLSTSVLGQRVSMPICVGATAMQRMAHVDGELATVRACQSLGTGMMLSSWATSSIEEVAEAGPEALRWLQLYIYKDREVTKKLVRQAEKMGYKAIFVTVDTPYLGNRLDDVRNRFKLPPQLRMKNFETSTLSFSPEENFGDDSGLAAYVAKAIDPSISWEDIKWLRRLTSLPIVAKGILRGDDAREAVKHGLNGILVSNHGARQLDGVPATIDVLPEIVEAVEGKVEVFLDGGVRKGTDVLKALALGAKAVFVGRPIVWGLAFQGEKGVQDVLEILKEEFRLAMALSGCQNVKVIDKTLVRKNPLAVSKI

[1] = molecular target: T2, L-lactate dehydrogenase A chain (Homo sapiens, UniProt P00338); assay: Inhibition of human recombinant LDHA using pyruvate as substrate preincubated for 10 mins followed by substrate addition and measured every 60 sec for 10 mins in the presence of NADH by fluorescence assay
[2] = molecular target: T3, L-lactate dehydrogenase B chain (Homo sapiens, UniProt P07195); assay: Inhibition of human recombinant LDHB using pyruvate as substrate preincubated for 10 mins followed by substrate addition and measured every 60 sec for 10 mins in the presence of NADH by fluorescence assay
T3 sequence (P07195 whole entry): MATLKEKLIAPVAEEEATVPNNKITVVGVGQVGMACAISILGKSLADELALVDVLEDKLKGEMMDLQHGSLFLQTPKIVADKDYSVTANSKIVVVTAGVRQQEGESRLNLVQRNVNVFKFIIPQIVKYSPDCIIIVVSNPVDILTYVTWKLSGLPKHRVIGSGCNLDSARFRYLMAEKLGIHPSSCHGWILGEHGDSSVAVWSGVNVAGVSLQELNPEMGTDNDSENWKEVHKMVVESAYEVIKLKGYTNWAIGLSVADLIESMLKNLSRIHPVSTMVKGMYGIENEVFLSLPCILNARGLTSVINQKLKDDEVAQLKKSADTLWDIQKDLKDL

[3] = molecular target: T4, 2-Hydroxyacid oxidase 1 (Homo sapiens) (UniProt Q9UJM8); assay: (§1) Reversible inhibition of N-terminal His-tagged human recombinant glycolate oxidase expressed in Escherichia coli BL21 (DE3) cells assessed as enzyme recovery using glycolate as substrate at 10 times of IC50 concentration preincubated for 30 mins followed by substrate addition and measured every 60 sec for 15 mins by jump-dilution based Amplex red and horseradish peroxidase fluorescence assay; settings: time 45.0 min
T4 sequence (whole entry): T1 sequence (Q9UJM8 whole entry)

[4] = molecular target: T4, 2-Hydroxyacid oxidase 1 (Homo sapiens); assay: as §1, with “100” for “10”; settings: time 45.0 min
[5] = molecular target: T2, L-lactate dehydrogenase A chain; assay: Non-competitive inhibition of human recombinant LDHA assessed as inhibition constant using varying concentration of pyruvate as substrate preincubated for 10 mins followed by substrate addition and measured every 60 sec for 10 mins in the presence of NADH by fluorescence assay
[6] = molecular target: T3, L-lactate dehydrogenase B chain; assay: Non-competitive inhibition of human recombinant LDHB assessed as inhibition constant using varying concentration of pyruvate as substrate preincubated for 10 mins followed by substrate addition and measured every 60 sec for 10 mins in the presence of NADH by fluorescence assay
[7] = molecular target: T2, L-lactate dehydrogenase A chain; assay: Non-competitive inhibition of human recombinant LDHA assessed as decrease in Vmax with no effect on Km using pyruvate as substrate upto 20 uM
Hepatocyte [8] = assay: Inhibition of GO/LDHA in hyperoxaluric-primary hepatocyte isolated from Agxt1 knockdown PH1 C57BL/6 mouse assessed as relative oxalate output at 10 uM measured at 24 hrs in the presence of glycolate relative to control; assay type: cell-based
Procedure, shortened: (§2)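 Agxt1-/- mouse primary hepatocytes cultured with 5 mM glycolate, inhibitor at 10 μM; extracellular oxalate measured by colorimetric kit 24 and 48 h after inhibitor addition; relative oxalate = oxalate with inhibitor over oxalate without inhibitor; negative values mean below detection limit; mean of three/four replicates ± SD.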

Hepatocyte [9] = assay: Inhibition of GO/LDHA in hyperoxaluric-primary hepatocyte isolated from Agxt1 knockdown PH1 C57BL/6 mouse assessed as relative oxalate output at 10 uM measured at 48 hrs in the presence of glycolate relative to control; assay type: cell-based; procedure, shortened: as §2
Hepatocyte [10] = assay: Inhibition of GO/LDHA in hyperoxaluric-primary hepatocyte isolated from Grhpr-knockdown PH2 C57BL/6 mouse assessed as relative oxalate output at 10 uM measured at 48 hrs in the presence of glycolate relative to control; assay type: cell-based
Procedure, shortened: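 Grhpr-/- mouse primary hepatocytes cultured with 10 mM glycolate, inhibitor at 10 μM; extracellular oxalate determined colorimetrically at 24 and 48 h post-treatment, expressed relative to untreated medium (RO); negative RO means below detection limit; three/four replicates, mean ± SD.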

Hepatocyte [11] = assay: Inhibition of GO/LDHA in hyperoxaluric-primary hepatocyte isolated from Hoga1-knockdown PH3 C57BL/6 mouse assessed as relative oxalate output at 10 uM measured at 24 hrs in the presence of hydroxyproline relative to control; assay type: cell-based
Procedure, shortened: (§3)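 Hoga1-/- mouse primary hepatocytes challenged with 10 mM hydroxyproline, inhibitor 10 μM; extracellular oxalate measured by colorimetric kit 24 and 48 h after dosing, given as ratio to oxalate without inhibitor; negative values are below detection limit; mean of three/four replicates ± SD.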

Hepatocyte [12] = assay: Inhibition of GO/LDHA in hyperoxaluric-primary hepatocyte isolated from Hoga1-knockdown PH3 C57BL/6 mouse assessed as relative oxalate output at 10 uM measured at 48 hrs in the presence of hydroxyproline relative to control; assay type: cell-based; procedure, shortened: as §3
Hepatocyte [13] = assay: Cytotoxicity against hyperoxaluric-primary hepatocyte isolated from Hoga1-knockdown PH3 C57BL/6 mouse assessed as cell death at 10 uM by MTS assay; assay type: toxicity, cell-based; settings: hepatocytes, Hoga1-knockdown PH3, 10 µM
Procedure, shortened: (§4)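 Primary hepatocytes from Agxt1-/- (PH1, 5 mM glycolate), Grhpr-/- (PH2, 10 mM glycolate) or Hoga1-/- (PH3, 10 mM hydroxyproline) mice, incubated with inhibitor at 10 μM; viability followed through the oxalate assay by MTS tetrazolium method.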

Hepatocyte [14] = assay: Cytotoxicity against hyperoxaluric-primary hepatocyte isolated from Agxt1-knockdown PH1 C57BL/6 mouse assessed as cell death at 10 uM by MTS assay; assay type: toxicity, cell-based; settings: hepatocytes, Agxt1-knockdown PH1, 10 µM; procedure, shortened: as §4
[15] = molecular target: T5, Prostaglandin G/H synthase 1 (Ovis aries, UniProt P05979); assay: Inhibition of ovine COX-1 using arachidonic acid as substrate measured every 60 sec for 10 mins by fluorescence based assay
T5 sequence (P05979 whole entry): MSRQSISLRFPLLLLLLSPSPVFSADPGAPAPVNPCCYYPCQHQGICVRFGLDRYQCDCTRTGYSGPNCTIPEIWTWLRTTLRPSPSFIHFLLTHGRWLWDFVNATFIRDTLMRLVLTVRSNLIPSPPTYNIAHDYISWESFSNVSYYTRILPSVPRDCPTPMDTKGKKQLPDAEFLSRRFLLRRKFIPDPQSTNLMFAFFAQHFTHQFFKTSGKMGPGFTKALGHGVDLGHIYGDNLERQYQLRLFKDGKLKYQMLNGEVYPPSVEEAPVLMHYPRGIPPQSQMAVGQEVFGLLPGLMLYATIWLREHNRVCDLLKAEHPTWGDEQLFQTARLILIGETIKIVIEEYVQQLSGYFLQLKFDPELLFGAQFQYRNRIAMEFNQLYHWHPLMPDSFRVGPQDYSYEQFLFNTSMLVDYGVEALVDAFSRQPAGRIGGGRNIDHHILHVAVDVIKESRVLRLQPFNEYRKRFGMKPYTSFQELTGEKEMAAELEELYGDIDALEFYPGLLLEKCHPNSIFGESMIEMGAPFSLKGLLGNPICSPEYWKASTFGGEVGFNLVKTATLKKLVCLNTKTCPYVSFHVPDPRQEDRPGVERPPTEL

HEK293 = assay: Cytotoxicity against HEK293 cells assessed as reduction in cell viability upto 50 uM measured after 48 hrs by MTT assay; assay type: toxicity, cell-based; settings: human, hek293, 48 h

Q: `N.N.O=C(O)c1cc(-c2ccc(CN(Cc3ccccc3)Cc3ccc(-c4ccc(O)c(C(=O)O)c4)o3)o2)ccc1O` was tested. Which pIC50 (2-Hydroxyacid oxidase 1) did it give?
A: 5.82

Q: And the pIC50 [1]?
A: 6.40

Q: What about the pIC50 [2] of the same compound?
A: 6.70

Q: What about the inhibition [3] of the same compound?
A: Active

Q: And the inhibition [4]?
A: Active

Q: What about the pKi [5] of the same compound?
A: 7.05

Q: What about the pKi [6] of the same compound?
A: 6.15

Q: And the inhibition [7]?
A: Active

Q: What about the fold change (FC) (Hepatocyte [8]) of the same compound?
A: 0.66

Q: What about the fold change (FC) (Hepatocyte [9]) of the same compound?
A: 0.76

Q: What about the fold change (FC) (Hepatocyte [10]) of the same compound?
A: 0.76

Q: And the fold change (FC) (Hepatocyte [11])?
A: 0.41

Q: And the fold change (FC) (Hepatocyte [12])?
A: 0.47

Q: And the Activity (Hepatocyte [13])?
A: Non-Toxic

Q: What about the Activity (Hepatocyte [14]) of the same compound?
A: Non-Toxic

Q: What about the pIC50 [15] of the same compound?
A: 4.62

Q: What about the Activity (HEK293) of the same compound?
A: Non-Toxic
